The values below come from ChEMBL document CHEMBL2069203, “Cytotoxic and antibacterial beilschmiedic acids from a Gabonese species of Beilschmiedia” (J Nat Prod, 2012).

One experiment deals with Staphylococcus aureus. The experiment is described as follows: Antimicrobial activity against methicillin-resistant Staphylococcus aureus isolate 108 incubated for 24 hrs by broth microdilution method. The class given is functional. The essentials: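 CLSI broth microdilution on clinical MRSA isolate 108. Overnight trypticase soy broth culture diluted 1:100 in cation-adjusted Mueller-Hinton broth, grown at 37 °C to OD600 0.2, diluted 1:100 again to give 10^6 cfu/mL. Compound in DMSO diluted in medium, tested across a concentration series, 3-6 wells each. Vancomycin positive control. Incubated 24 h at 37 °C. MIC = lowest concentration preventing visible growth.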
A general note: Broth dilution looks for growth in wells or tubes with falling amounts of substance.

In the next experiment the test system is PC-3. The experiment is described as follows: Cytotoxicity against human PC3 cells incubated for 72 hrs by MTT assay. The class given is functional, cell-based. Put shortly:
(§1)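 Cells kept in RPMI-1640 with 10% FBS plus L-glutamine and HEPES, seeded at 5 × 10^2 to 5 × 10^4 cells/well and left to adhere overnight. Medium was replaced with DMSO stock diluted in medium at eight concentrations, 2−5 wells each. Camptothecin and vehicle served as controls. After 72 h at 37 °C, 5% CO2, viable cells were read by CellTiter 96 AQueous. IC50 came from dose−response curves.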
On the technique in general: Formazan colour is commonly taken as a measure of viable cells.

A further experiment concerns M14. Kind of experiment: Cytotoxicity against human M14 cells incubated for 72 hrs by MTT assay. The class given is functional, cell-based. The essentials:
as §1

Experiment [1] has as its system NCI-H460. Kind of experiment: Induction of membrane disruption in human NCI-H460 cells at 20 uM by LDH release assay. The class given is functional, cell-based. Put shortly:
(§2)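 NCI-H460 cells were plated at 1 × 10^4 cells/well in RPMI-1640 with 10% fetal calf serum and attached overnight. Compound or DMSO vehicle was added and incubated 24 or 72 h. Supernatant LDH was measured with the CytoTox 96 kit, absorbance at 490 nm, with kit lysis solution as positive control.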
Background: LDH leaks from cells whose membrane has failed.

Experiment [2] concerns NCI-H460. Kind of experiment: Cytotoxicity against human NCI-H460 cells incubated for 72 hrs by MTT assay. The class given is functional, cell-based. Put shortly:
as §1

The test system of experiment [3] is NCI-H460. Kind of experiment: Induction of membrane disruption in human NCI-H460 cells at 3 yo 5 fold cytotoxic IC50 level by LDH release assay. The class given is functional, cell-based. The essentials: as §2
The test system of experiment [4] is NCI-H460. The experiment is described as follows: Induction of apoptosis in human NCI-H460 cells assessed as caspase 3/7 activation at 26.1uM. The class given is functional, cell-based. Put shortly: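 NCI-H460 cells were plated at 1 × 10^4 cells/well in RPMI-1640 with 10% fetal calf serum and attached overnight. Compound or DMSO vehicle was added and incubated 24 or 72 h. Caspase 3/7 activity was read by Caspase-Glo 3/7 luminescence, with camptothecin 10 μg/mL as positive control. A result counted as active when caspase exceeded background plus two SD of the negative control without LDH release.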

Where [5] appears, read: Homo sapiens, NCI-H460, 72 h, read-out: IC50.

Molecules are shown by their SMILES. Converted amounts (≈) assume the structure as drawn. The source made the active and inactive calls.

As usually defined, the MIC is the smallest concentration in the dilution series that meets the test's criterion for growth inhibition. For orientation: IC50 means the concentration needed to halve the response being measured.

In the case of `O=C(O)C1=C[C@@H](O)[C@@H]2C[C@H]3[C@H](CCC/C=C/C=C/c4ccccc4)[C@H]4C=C[C@@H]1[C@@H]2[C@H]43`, the MIC result in the experiment with Staphylococcus aureus is “inactive”. Besides, the outcome with PC-3, in the experiment on M14 and in the experiment with NCI-H460 [1] was inactive. Further, in the experiment with NCI-H460 [2] (nci-h460), the IC50 result is “Not Active”.
The compound `CCCCCCCC[C@@H]1[C@H]2C=C[C@H]3C(C(=O)O)=C[C@H](O)[C@@H]4C[C@@H]1[C@@H]2[C@H]43` [BEILSCHMIEDIC ACID A] came in with an MIC in the experiment with Staphylococcus aureus (isolate 108, 24 h) of 10 µg/mL (≈ 29 µM). Further, the result in the experiment with PC-3 and in the experiment with M14 was inactive. In addition, in the experiment on NCI-H460 [2] (setting [5]), the IC50 is 6.1 µM.
Turning to `CCCCCCCC[C@@H]1[C@H]2C=C[C@H]3C(C(=O)O)=C[C@@H](O)[C@@H]4C[C@@H]1[C@@H]2[C@H]43` [BEILSCHMIEDIC ACID C], the MIC result in the experiment on Staphylococcus aureus is “inactive”. Moreover, the result with PC-3, in the experiment on M14 and in the experiment with NCI-H460 [1] was inactive. In addition, the IC50 entry in the experiment with NCI-H460 [2] (nci-h460) is “Not Active”.
Take `O=C(O)C1=C[C@H](O)[C@@H]2C[C@H]3[C@H](CCC/C=C/C=C/c4ccccc4)[C@H]4C=C[C@@H]1[C@@H]2[C@H]43` [BEILSCHMIEDIC ACID I]: in the experiment with Staphylococcus aureus (isolate 108, 24 h), the MIC worked out at 12 µg/mL (≈ 29.8 µM). The result in the experiment with PC-3, in the experiment on M14 and in the experiment on NCI-H460 [3] was inactive. Moreover, the IC50 in the experiment on NCI-H460 [2] (setting [5]) was determined as 5.5 µM.
For the compound `O=C(O)C1=C[C@@H](O)[C@@H]2C[C@H]3[C@H](CCCCCc4ccccc4)[C@H]4C=C[C@@H]1[C@@H]2[C@H]43` [BEILSCHMIEDIC ACID K], in the experiment on Staphylococcus aureus (isolate 108, 24 h), the MIC amounted to 11 µg/mL (≈ 29.1 µM). Moreover, the outcome in the experiment with PC-3, in the experiment on M14 and with NCI-H460 [3] was inactive. Further, the concentration for half-maximal inhibition (IC50) with NCI-H460 [2] (setting [5]) was 5.9 µM.
In the experiment on Staphylococcus aureus (isolate 108, 24 h), `O=C(O)C1=C[C@@H](O)[C@@H]2C[C@H]3[C@H](C/C=C/C=C/c4ccccc4)[C@H]4C=C[C@@H]1[C@@H]2[C@H]43` [BEILSCHMIEDIC ACID L] displayed an MIC of 11 µg/mL (≈ 29.4 µM). Besides, the outcome with PC-3, with M14 and in the experiment on NCI-H460 [3] was inactive. Further, the IC50 with NCI-H460 [2] (setting [5]) is 4.4 µM.
As for `O=C(O)C1=C[C@@H](O)[C@@H]2C[C@H]3[C@H](CCC/C=C\C=C\c4ccccc4)[C@H]4C=C[C@@H]1[C@@H]2[C@H]43` [BEILSCHMIEDIC ACID M], the result in the experiment with NCI-H460 [4] was Active. Moreover, inhibition of growth against Staphylococcus aureus (isolate 108, 24 h) (MIC) required 12 µg/mL (≈ 29.8 µM). Besides, the result with PC-3, in the experiment on M14 and with NCI-H460 [3] was inactive. In the experiment on NCI-H460 [2] (setting [5]), the 50% inhibitory concentration (IC50) is 8.7 µM.
With `O=C(O)C1=C[C@@H](O)[C@@H]2C[C@H]3[C@H](CCCC4C=CC(c5ccccc5)OO4)[C@H]4C=C[C@@H]1[C@@H]2[C@H]43` (stereo not given in full) [BEILSCHMIEDIC ACID N], the MIC against Staphylococcus aureus (isolate 108, 24 h) worked out at 13 µg/mL (≈ 29.9 µM). Moreover, the outcome with PC-3 and in the experiment with M14 was inactive. Moreover, the IC50 with NCI-H460 [2] (setting [5]) came to 19 µM.
`O=C(O)C1=C[C@@H](O)[C@@H]2C[C@H]3[C@H](CCCc4ccc(-c5ccccc5)o4)[C@H]4C=C[C@@H]1[C@@H]2[C@H]43` [BEILSCHMIEDIC ACID O] had an MIC with Staphylococcus aureus (isolate 108, 24 h) of 13 µg/mL (≈ 31.2 µM). Further, the result in the experiment on PC-3, in the experiment with M14 and in the experiment with NCI-H460 [1] was inactive. In addition, in the experiment with NCI-H460 [2] (nci-h460), the IC50 entry is given as “Not Active”.
For `CC[C@@]1(O)C(=O)OCc2c1cc1n(c2=O)Cc2cc3ccccc3nc2-1` [CAMPTOTHECIN], the IC50 with NCI-H460 [2] (setting [5]) was 0.003 µM.
